Experiment [1] is described as follows: concentration required to reduce virus Human Cytomegalovirus (Davis)plaque formation by 50%. It is filed as functional. The method, boiled down: (§1)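 Confluent HEL fibroblasts were infected with 100 PFU cell-free HCMV, and residual virus was removed after 2 h. Cells were kept in MEM with 2% FCS and compound dilutions spaced 5-fold, in duplicate, for 7 days at 37 °C in 5% CO2. They were ethanol-fixed and Giemsa-stained, and cytopathic effect was scored microscopically. IC50 was interpolated from plots as the mean of two experiments.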

Experiment [2] in a line: concentration required to reduce CEM cell proliferation by 50%. Conditions: Homo sapiens.
The nature of experiment [3]: concentration required to reduce virus HCMV (AD-169)plaque formation by 50%. It is filed as functional, Homo sapiens. The method, boiled down: as §1
Experiment [4] has as its system HEL. Put plainly: Inhibition of cell growth in HEL cells. Format: functional. Conditions: Homo sapiens. The method, boiled down:
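HEL fibroblasts seeded at 5×10^3 cells/well and left to proliferate 24 h, then given compound dilutions in duplicate. Incubated 3 days at 37 °C, 5% CO2; cells counted with a Coulter counter. CC50 is the concentration reducing cell growth by 50%.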

The test system of experiment [5] is Human betaherpesvirus 5. Put plainly: In vitro inhibition of HCMV (AD-169) plaque formation. Format: functional, organism-based. An outline of the steps:
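Confluent HEL fibroblasts infected with HCMV at 100 PFU of cell-free virus; after a 2-h adsorption, residual virus removed and cells incubated in MEM with 2% FCS containing serial 5-fold compound dilutions, in duplicate. Fixed with ethanol after 7 days at 37 °C, 5% CO2, then Giemsa-stained; cytopathic effect scored microscopically. IC50 read graphically from % cytopathicity; mean of two experiments.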

For experiment [6], the system named is Human betaherpesvirus 5. Put plainly: concentration required to reduce virus HCMV (C)plaque formation by 50%. Format: functional, organism-based. The method, boiled down: (§2)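 Wild-type HCMV clinical isolates from patients (congenital infection, mononucleosis, AIDS, bone marrow transplant) tested in confluent HEL fibroblasts. IC50 taken as the concentration reducing virus plaque formation by 50%; assays in duplicate.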

The subject of experiment [7] is Human betaherpesvirus 5. Put plainly: concentration required to reduce virus HCMV (E)plaque formation by 50%. It is filed as functional, organism-based. The method, boiled down:
as §2

The test system of experiment [8] is Human betaherpesvirus 5. Put plainly: concentration required to reduce virus HCMV (B)plaque formation by 50%. Format: functional, organism-based. An outline of the steps: as §2
Experiment [9] has as its system HEL. Put plainly: In vitro alteration in cell morphology in HEL cells. Conditions: Homo sapiens. Format: functional. An outline of the steps:
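Normal HEL cells exposed to compounds and examined microscopically; minimum cytotoxic concentration is the lowest giving a detectable change in cell morphology. Duplicate assays.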

Experiment [10] concerns Human betaherpesvirus 5. Put plainly: concentration required to reduce virus HCMV (G)plaque formation by 50%. Format: functional, organism-based. The method, boiled down: as §2
In experiment [11] the test system is Human betaherpesvirus 5. Put plainly: concentration required to reduce virus HCMV (F)plaque formation by 50%. Format: functional, organism-based. An outline of the steps:
as §2

Experiment [12] has as its system Human betaherpesvirus 5. Put plainly: concentration required to reduce virus HCMV (D)plaque formation by 50%. Format: functional, organism-based. An outline of the steps: as §2
Experiment [13] relates to Human betaherpesvirus 5. Put plainly: concentration required to reduce virus HCMV (A)plaque formation by 50%. It is filed as functional, organism-based. The method, boiled down: as §2

The structures appear in SMILES notation.

The source of these data is ChEMBL document CHEMBL1133628, “Nonnucleoside human cytomegalovirus inhibitors: synthesis and antiviral evaluation of (chlorophenylmethyl)benzothiadiazine dioxide derivatives” (J Med Chem, 2000).

As for `O=S1(=O)N=C(OCc2ccc(Cl)cc2)c2ccccc2N1Cc1ccc(Cl)cc1`, the EC50 in [1] and in experiment [3] was over 50 µM in each case. Further, the CC50 (commonly the concentration giving 50% cytotoxicity) in [2] was over 250 µM.
Take `Nc1nc2c(ncn2COC(CO)CO)c(=O)[nH]1` [GANCICLOVIR]: the CC50 with HEL [4] turned out to be 394 µM. Besides, the IC50 (usually the concentration at which inhibition is half-maximal) with Human betaherpesvirus 5 [5] was determined as 3.7 µM; in the experiment on Human betaherpesvirus 5 [6] it was 6.2 µM; with Human betaherpesvirus 5 [7] it was 4.1 µM; in the experiment on Human betaherpesvirus 5 [8], 6.2 µM; in the experiment with Human betaherpesvirus 5 [10], 8.2 µM; in the experiment on Human betaherpesvirus 5 [11] it was 6.2 µM. For the same compound, the IC50 in the experiment on Human betaherpesvirus 5 [12] came to 4.1 µM; in the experiment on Human betaherpesvirus 5 [13] it was 6.2 µM. The compound also gave an MCC in the experiment with HEL [9] of over 150 µM.
